# “Also recorded” adds a separate entry of the source.
# T1: AtD14 (Arabidopsis thaliana, UniProt Q9SQR3)
# T1 sequence (Q9SQR3 1-267): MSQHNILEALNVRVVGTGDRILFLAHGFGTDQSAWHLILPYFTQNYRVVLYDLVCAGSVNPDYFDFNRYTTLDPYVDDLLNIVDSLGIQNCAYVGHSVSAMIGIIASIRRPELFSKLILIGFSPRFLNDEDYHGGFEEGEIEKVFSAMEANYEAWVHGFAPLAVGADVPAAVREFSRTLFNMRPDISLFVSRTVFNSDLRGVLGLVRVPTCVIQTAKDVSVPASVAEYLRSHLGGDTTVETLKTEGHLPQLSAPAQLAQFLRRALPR
# T2: AtDLK2 wt (Arabidopsis thaliana, UniProt F4J6L0)
# T2 sequence (F4J6L0 1-273): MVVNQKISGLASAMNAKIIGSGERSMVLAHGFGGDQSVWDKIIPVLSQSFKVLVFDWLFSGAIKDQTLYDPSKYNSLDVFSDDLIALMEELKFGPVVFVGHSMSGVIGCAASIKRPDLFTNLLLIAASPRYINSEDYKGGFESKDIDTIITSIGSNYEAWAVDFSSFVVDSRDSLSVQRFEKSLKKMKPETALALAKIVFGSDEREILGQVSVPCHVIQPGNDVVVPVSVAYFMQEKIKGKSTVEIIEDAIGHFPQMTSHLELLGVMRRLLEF
# T3: AtDLK2 F167A (Arabidopsis thaliana, UniProt F4J6L0, F167A)
# T3 sequence (F4J6L0 1-273 F167A): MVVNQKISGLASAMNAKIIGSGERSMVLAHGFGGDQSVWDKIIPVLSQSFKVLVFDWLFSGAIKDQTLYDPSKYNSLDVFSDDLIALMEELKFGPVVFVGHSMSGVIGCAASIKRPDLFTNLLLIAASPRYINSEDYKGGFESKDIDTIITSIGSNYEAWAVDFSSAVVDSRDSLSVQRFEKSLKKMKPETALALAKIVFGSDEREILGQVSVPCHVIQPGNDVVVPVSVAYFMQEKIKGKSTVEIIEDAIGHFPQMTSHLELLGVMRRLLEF
# T4: AtDLK2 F167L (Arabidopsis thaliana, UniProt F4J6L0, F167L)
# T4 sequence (F4J6L0 1-273 F167L): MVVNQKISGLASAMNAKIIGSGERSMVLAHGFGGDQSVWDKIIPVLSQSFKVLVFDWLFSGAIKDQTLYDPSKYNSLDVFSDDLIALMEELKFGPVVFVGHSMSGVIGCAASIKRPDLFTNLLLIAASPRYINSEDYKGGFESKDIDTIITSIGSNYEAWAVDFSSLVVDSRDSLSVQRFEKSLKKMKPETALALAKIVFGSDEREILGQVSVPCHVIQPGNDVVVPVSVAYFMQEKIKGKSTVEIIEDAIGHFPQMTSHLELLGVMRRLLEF
# T5: AtKAI2 (Arabidopsis thaliana, UniProt Q9SZU7)
# T5 sequence (Q9SZU7 1-270): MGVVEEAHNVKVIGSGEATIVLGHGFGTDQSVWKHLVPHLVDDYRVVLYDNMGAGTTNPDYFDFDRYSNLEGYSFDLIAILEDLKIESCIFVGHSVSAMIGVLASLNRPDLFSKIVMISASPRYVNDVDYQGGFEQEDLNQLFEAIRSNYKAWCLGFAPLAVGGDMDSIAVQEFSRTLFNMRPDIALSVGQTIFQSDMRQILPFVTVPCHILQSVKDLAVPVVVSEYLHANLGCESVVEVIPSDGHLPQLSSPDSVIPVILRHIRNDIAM
# T6: AtDLK2 (Arabidopsis thaliana, UniProt F4J6L0)
# T6 sequence (F4J6L0 1-273): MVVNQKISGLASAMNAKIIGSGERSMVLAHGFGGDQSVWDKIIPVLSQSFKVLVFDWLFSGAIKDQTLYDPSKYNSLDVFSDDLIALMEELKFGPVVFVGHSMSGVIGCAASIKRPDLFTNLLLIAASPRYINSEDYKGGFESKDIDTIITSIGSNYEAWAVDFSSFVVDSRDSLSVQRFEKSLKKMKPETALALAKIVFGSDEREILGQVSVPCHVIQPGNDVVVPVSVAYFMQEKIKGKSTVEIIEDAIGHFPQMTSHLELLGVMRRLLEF
# B1: AtDLK2 wt (Arabidopsis thaliana) (protein)
# chain: MVVNQKISGLASAMNAKIIGSGERSMVLAHGFGGDQSVWDKIIPVLSQSFKVLVFDWLFSGAIKDQTLYDPSKYNSLDVFSDDLIALMEELKFGPVVFVGHSMSGVIGCAASIKRPDLFTNLLLIAASPRYINSEDYKGGFESKDIDTIITSIGSNYEAWAVDFSSFVVDSRDSLSVQRFEKSLKKMKPETALALAKIVFGSDEREILGQVSVPCHVIQPGNDVVVPVSVAYFMQEKIKGKSTVEIIEDAIGHFPQMTSHLELLGVMRRLLEF
# B2: AtDLK2 F167L (Arabidopsis thaliana; F167L) (protein)
# chain: MVVNQKISGLASAMNAKIIGSGERSMVLAHGFGGDQSVWDKIIPVLSQSFKVLVFDWLFSGAIKDQTLYDPSKYNSLDVFSDDLIALMEELKFGPVVFVGHSMSGVIGCAASIKRPDLFTNLLLIAASPRYINSEDYKGGFESKDIDTIITSIGSNYEAWAVDFSSLVVDSRDSLSVQRFEKSLKKMKPETALALAKIVFGSDEREILGQVSVPCHVIQPGNDVVVPVSVAYFMQEKIKGKSTVEIIEDAIGHFPQMTSHLELLGVMRRLLEF
# B3: AtDLK2 F167A (Arabidopsis thaliana; F167A) (protein)
# chain: MVVNQKISGLASAMNAKIIGSGERSMVLAHGFGGDQSVWDKIIPVLSQSFKVLVFDWLFSGAIKDQTLYDPSKYNSLDVFSDDLIALMEELKFGPVVFVGHSMSGVIGCAASIKRPDLFTNLLLIAASPRYINSEDYKGGFESKDIDTIITSIGSNYEAWAVDFSSAVVDSRDSLSVQRFEKSLKKMKPETALALAKIVFGSDEREILGQVSVPCHVIQPGNDVVVPVSVAYFMQEKIKGKSTVEIIEDAIGHFPQMTSHLELLGVMRRLLEF
# B4: AtD14 (Arabidopsis thaliana) (protein)
# chain: MSQHNILEALNVRVVGTGDRILFLAHGFGTDQSAWHLILPYFTQNYRVVLYDLVCAGSVNPDYFDFNRYTTLDPYVDDLLNIVDSLGIQNCAYVGHSVSAMIGIIASIRRPELFSKLILIGFSPRFLNDEDYHGGFEEGEIEKVFSAMEANYEAWVHGFAPLAVGADVPAAVREFSRTLFNMRPDISLFVSRTVFNSDLRGVLGLVRVPTCVIQTAKDVSVPASVAEYLRSHLGGDTTVETLKTEGHLPQLSAPAQLAQFLRRALPR
# B5: AtKAI2 (Arabidopsis thaliana) (protein)
# chain: MGVVEEAHNVKVIGSGEATIVLGHGFGTDQSVWKHLVPHLVDDYRVVLYDNMGAGTTNPDYFDFDRYSNLEGYSFDLIAILEDLKIESCIFVGHSVSAMIGVLASLNRPDLFSKIVMISASPRYVNDVDYQGGFEQEDLNQLFEAIRSNYKAWCLGFAPLAVGGDMDSIAVQEFSRTLFNMRPDIALSVGQTIFQSDMRQILPFVTVPCHILQSVKDLAVPVVVSEYLHANLGCESVVEVIPSDGHLPQLSSPDSVIPVILRHIRNDIAM
# Assays:
# [1] = target: T1, AtD14; details: substrate rac‐GR24; ref Zhao et al., 2013; cited from earlier work
# [2] = target: T1, AtD14; test: Differential scanning fluorimetry, AtD14; format: binding
# Procedure, shortened: (§1)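 Recombinant protein was expressed in E. coli BL21(DE3), GST-affinity captured, tag removed by on-column HRV3 protease, then size-exclusion purified. DSF used 10 μg protein with rac-GR24 and 3× (final) Sypro Orange in 20 mM TRIS-HCl, 30 mM NaCl, 1 mM TCEP-HCl, pH 7.7. Heating ran 25–95°C at 1°C per minute, in triplicate, and was read from the denaturation curve and its derivative.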
# [3] = target: T2, AtDLK2 wt; test: Differential scanning fluorimetry, AtDLK2 wt; format: binding
# [4] = target: T3, AtDLK2 F167A; test: Differential scanning fluorimetry, AtDLK2 F167A; format: binding
# Procedure, shortened: as §1
# [5] = target: T4, AtDLK2 F167L; test: Differential scanning fluorimetry, AtDLK2 F167L; format: binding
# Procedure, shortened: as §1
# [6] = target: T1, AtD14; test: Inhibition of AtD14 enzymatic activity on pNP acetate; format: biochemical; details: for inhibition of the enzymatic activity of AtD14 (in words): pNP acetate as substrate
# [7] = target: T5, AtKAI2; test: Inhibition of AtKAI2 enzymatic activity on pNP acetate; format: biochemical; details: for inhibition of the enzymatic activity of AtKAI2 (in words): pNP acetate as substrate
# [8] = target: T5, AtKAI2; test: Michaelis–Menten kinetics on para‐nitrophenyl acetate, AtKAI2; format: biochemical; details: substrate pNP acetate
# [9] = target: T3, AtDLK2 F167A; test: Michaelis–Menten kinetics on para‐nitrophenyl acetate, AtDLK2 F167A; format: biochemical; details: substrate pNP acetate
# [10] = system: AtDLK2 wt; test: Michaelis–Menten kinetics on para‐nitrophenyl acetate, AtDLK2 wt; format: biochemical, Arabidopsis thaliana; details: substrate pNP acetate
# [11] = target: T6, AtDLK2; details: ref Végh et al., 2017; cited from earlier work
# [12] = target: T6, AtDLK2; details: at high concentrations; ref Végh et al., 2017; cited from earlier work
# [13] = substrate: CC(=O)Oc1ccc([N+](=O)[O-])cc1; test: Michaelis–Menten kinetics on para‐nitrophenyl acetate, AtDLK2 wt; format: biochemical, Arabidopsis thaliana; details: other: AtDLK2 wt, substrate pNP acetate; pH 7.0
# [14] = substrate: CC(=O)Oc1ccc([N+](=O)[O-])cc1; test: Michaelis–Menten kinetics on para‐nitrophenyl acetate, AtDLK2 F167L; format: biochemical, Arabidopsis thaliana; details: other: AtDLK2 F167L, substrate pNP acetate; pH 7.0
# [15] = substrate: CC(=O)Oc1ccc([N+](=O)[O-])cc1; test: Michaelis–Menten kinetics on para‐nitrophenyl acetate, AtDLK2 F167A; format: biochemical, Arabidopsis thaliana; details: other: AtDLK2 F167A, substrate pNP acetate; pH 7.0
# [16] = substrate: CC(=O)Oc1ccc([N+](=O)[O-])cc1; test: Michaelis–Menten kinetics on para‐nitrophenyl acetate, AtD14; format: biochemical, Arabidopsis thaliana; details: other: AtD14, substrate pNP acetate; pH 7.0
# [17] = substrate: CC(=O)Oc1ccc([N+](=O)[O-])cc1; test: Michaelis–Menten kinetics on para‐nitrophenyl acetate, AtKAI2; format: biochemical, Arabidopsis thaliana; details: other: AtKAI2, substrate pNP acetate; pH 7.0
# [18] = 100 μM concentration of 1, pNP acetate as substrate
molecule,measurement,setting,value
CC1=C[C@H](O/C=C2/C(=O)O[C@@H]3c4ccccc4C[C@H]23)OC1=O (racemic) [rac‐GR24],turnover rate of AtD14,[1],1 molecule/3 min
same,rac‐GR24‐induced destabilization in DSF,[2],clearly destabilize
same,rac‐GR24‐induced destabilization in DSF,[3],no or marginal
same,rac‐GR24‐induced destabilization in DSF,[4],no or marginal
same,rac‐GR24‐induced destabilization in DSF,[5],no or marginal
"CC1(c2ccccc2)CC(C)(C)N2C(=O)C(=O)c3cccc1c32 (stereo not shown) [Compound 1, 4,4,6‐Trimethyl‐6‐phenyl‐5,6‐dihydro‐4H‐pyrrolo[3,2,1‐ij]quinoline‐1,2‐dione]",retained activity of AtD14,[6]; [18],84%
same,decrease of AtD14's enzymatic activity,[6]; 1 at concentrations of 12.5 μM or higher,slight decrease
same,inhibition of the enzymatic activity of AtD14 (in words),[6],only marginally inhibits
same,inhibition of the enzymatic activity of AtD14 (in words),[6]; listed as compound 1,only marginally decreasing
same,retained activity of AtKAI2,[7]; [18],95%
same,decrease of AtKAI2's activity,[7]; 1 at concentrations of 50 μM or higher,marginal decrease
same,inhibition of the enzymatic activity of AtKAI2 (in words),[7],only marginally inhibits
same,inhibition of the enzymatic activity of AtKAI2 (in words),[7]; listed as compound 1,only marginally decreasing
"CC(=O)Oc1ccc([N+](=O)[O-])cc1 [pNP acetate, para‐nitrophenyl acetate]",catalytic efficiency of AtKAI2 relative to AtD14,[8],94 times higher
same,turnover number (kcat),[9],67 molecules per second
same,catalytic efficiency of AtDLK2 relative to AtD14,[10],625 times higher
same,catalytic efficiency of AtDLK2 relative to AtKAI2,[10],6.7 times higher
(−)‐5‐deoxystrigol,hydrolytic activity of AtDLK2 (in words),[11],moderate hydrolytic activity; also recorded: poor but detectable hydrolytic activity
same,reaction of AtDLK2 in DSF experiments (in words),[12],able to react
B1,Km,[13],2.58 ± 0.10 × 10^−4 M
same,kcat,[13],26.6 ± 0.7 s⁻¹
same,kcat/Km,[13],103000 ± 4000 M⁻¹ s⁻¹
B2,Km,[14],2.53 ± 0.16 × 10^−4 M
same,kcat,[14],69.8 ± 1.5 s⁻¹
same,kcat/Km,[14],276000 ± 17000 M⁻¹ s⁻¹
B3,Km,[15],2.78 ± 0.08 × 10^−4 M
same,kcat,[15],66.9 ± 0.6 s⁻¹
same,kcat/Km,[15],241000 ± 7000 M⁻¹ s⁻¹
B4,Km,[16],2.00 ± 0.16 × 10^−2 M
same,kcat,[16],3.2 ± 0.06 s⁻¹
same,kcat/Km,[16],160 ± 12 M⁻¹ s⁻¹
B5,Km,[17],1.56 ± 0.06 × 10^−3 M
same,kcat,[17],23.6 ± 0.6 s⁻¹
same,kcat/Km,[17],15100 ± 600 M⁻¹ s⁻¹
